Measurements of several laboratories.
Lines come from different studies, so protocols differ.

SMILES | target | test | conditions | Kd [µM]
NS(=O)(=O)C(F)(F)F | Carbonic anhydrase 1 (CA1, Homo sapiens, UniProt P00915) | binding, ITC | pH 6 | 0.164
Cc1cc(Nc2cc3ncccc3c(N[C@@H]3C[C@H]4CC[C@@H](C3)N4CCC#N)n2)n[nH]1 | Mitogen-activated protein kinase kinase kinase 2 (MAP3K2, Homo sapiens, UniProt Q9Y2U5) | binding, competition with immobilised ligand |  | 0.019
CCCN1CCN(c2ccc(-c3cncc(Cl)c3N3CCC4(CCNC4=O)CC3)cc2)CC1 | Nicotinamide phosphoribosyltransferase (NAMPT, Homo sapiens, UniProt P43490) | cell-free assay | lysate | 6.42
COc1cc(Nc2ncc3c(n2)-c2ccc(Cl)cc2C(c2c(F)cccc2OC)=NC3)ccc1C(=O)O | Protein-tyrosine kinase 2-beta (PTK2B, Homo sapiens, UniProt Q14289) | binding | lysate | 2.99
Cc1cc2nc3c(=O)[nH]c(=O)nc-3n(C[C@H](O)[C@H](O)[C@H](O)COP(=O)(O)OP(=O)(O)OC[C@H]3O[C@@H](n4cnc5c(N)ncnc54)[C@H](O)[C@@H]3O)c2cc1C | Cytotoxic granule associated RNA binding protein TIA1 (TIA1, Homo sapiens, UniProt P31483) | binding | lysate | 0.038
Cc1ccc(NC(=O)c2ccc(CN3CCS(=N)(=O)CC3)cc2)cc1Nc1nccc(-c2cccnc2)n1 | Tyrosine-protein kinase ABL1, non-phosphorylated (ABL1, Homo sapiens, UniProt P00519) | binding, competition with immobilised ligand |  | 0.079
COc1cc2c(Oc3ccc4[nH]c(C)cc4c3F)ccnc2cc1OCC1(N)CC1 | AMP-activated protein kinase (AMPK) alpha-1/beta-1/gamma-1 (PRKAG1/PRKAA1/PRKAB1, Homo sapiens, UniProt P54619+Q13131+Q9Y478) | binding, SPR |  | 23.5
FC(F)(F)c1n[nH]cc1-c1nc2ccc3[nH]ncc3c2c2c1CCCC2 | Tyrosine-protein kinase ABL1, phosphorylated (ABL1, Homo sapiens, UniProt P00519) | binding, competition with immobilised ligand |  | 7.2
CC#CC(=O)N1CC[C@@H](n2cc(-c3ccc(Oc4c(F)cccc4F)cc3)c3c(N)n[nH]c(=O)c32)C1 | Receptor tyrosine-protein kinase erbB-2 (ERBB2, Homo sapiens, UniProt P04626) | binding, competition with immobilised ligand |  | > 3
O=c1cccccc1O | Carbonic anhydrase 2 (CA2, Homo sapiens, UniProt P00918) | binding, ITC |  | 1680
Cc1cnc(-c2ccc(-c3ccc(NC(=O)Nc4c(F)cc(F)cc4F)cc3F)c3c2C(=O)NC3)[nH]1 | Dual specificity mitogen-activated protein kinase kinase 6 (MAP2K6, Homo sapiens, UniProt P52564) | binding, competition with immobilised ligand |  | 0.012
